Non-standard residues stand in square brackets, D forms with d. Residues, ends and D or L forms follow the SMILES beside them. d2Nal = N[C@H](Cc1ccc2ccccc2c1)C(=O)O
Tested on: Candida albicans
Test: Inhibition of Candida albicans at 100 uM concentration.
Format: functional
In short: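 Five C. albicans clinical isolates plus ATCC 24433, grown 48 h at 32 °C in Sabouraud dextrose broth to stationary phase, washed in distilled water. 1×10^6 yeast in water exposed to peptide at 10^-4 M final, 2 h at 37 °C; water controls. Diluted to ~100 organisms/mL, 1 mL plated on blood agar, 48 h at 37 °C, colonies counted. Triplicates.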

Molecule | inhibition at 100 µM
CC(C)[C@H](NC(=O)[C@H](CO)NC(=O)[C@H](CCCCN)NC(=O)CNC(=O)[C@H](Cc1c[nH]c2ccccc12)NC(=O)[C@H](CCCN=C(N)N)NC(=O)[C@@H](Cc1ccc2ccccc2c1)NC(=O)[C@@H](N)Cc1c[nH]cn1)C(N)=O | 73.9%
CC(C)[C@H](NC(=O)[C@H](Cc1ccccc1)NC(=O)[C@H](CCCCN)NC(=O)CNC(=O)[C@H](Cc1c[nH]c2ccccc12)NC(=O)[C@H](CCCNC(=N)N)NC(=O)[C@H](Cc1ccccc1)NC(=O)[C@@H](N)Cc1cnc[nH]1)C(N)=O | 97.5%
CC(C)[C@H](NC(=O)[C@H](Cc1ccccc1)NC(=O)[C@H](CCCCN)NC(=O)CNC(=O)[C@H](Cc1c[nH]c2ccccc12)NC(=O)[C@H](CCCN=C(N)N)NC(=O)[C@@H](Cc1ccc2ccccc2c1)NC(=O)[C@@H](N)Cc1c[nH]cn1)C(N)=O | 67.7%
CC(C)[C@H](NC(=O)[C@@H](C)NC(=O)[C@H](CCCCN)NC(=O)CNC(=O)[C@H](Cc1c[nH]c2ccccc12)NC(=O)[C@H](CCCN=C(N)N)NC(=O)[C@@H](Cc1ccc2ccccc2c1)NC(=O)[C@@H](N)Cc1c[nH]cn1)C(N)=O | 28%
CC(C)[C@@H](NC(=O)[C@H]1CCCN1C(=O)[C@H](CCCCN)NC(=O)CNC(=O)[C@H](Cc1c[nH]c2ccccc12)NC(=O)[C@H](CCCN=C(N)N)NC(=O)[C@H](Cc1ccccc1)NC(=O)[C@@H](N)Cc1c[nH]cn1)C(N)=O | 82.5%
CC(C)[C@H](NC(=O)[C@@H](Cc1ccccc1)NC(=O)[C@H](CCCCN)NC(=O)CNC(=O)[C@H](Cc1c[nH]c2ccccc12)NC(=O)[C@H](CCCN=C(N)N)NC(=O)[C@@H](Cc1ccc2ccccc2c1)NC(=O)[C@@H](N)Cc1c[nH]cn1)C(N)=O | 99.7%
CC(C)[C@H](NC(=O)[C@H](C)NC(=O)[C@H](CCCCN)NC(=O)CNC(=O)[C@H](Cc1c[nH]c2ccccc12)NC(=O)[C@H](CCCN=C(N)N)NC(=O)[C@@H](Cc1ccc2ccccc2c1)NC(=O)[C@@H](N)Cc1c[nH]cn1)C(N)=O | 69.2%
CC(C)[C@H](NC(=O)[C@H](CC(=O)O)NC(=O)[C@H](CCCCN)NC(=O)CNC(=O)[C@H](Cc1c[nH]c2ccccc12)NC(=O)[C@H](CCCN=C(N)N)NC(=O)[C@H](Cc1ccccc1)NC(=O)[C@@H](N)Cc1c[nH]cn1)C(N)=O | 15.7%
CC(C)[C@H](NC(=O)[C@H](CCCCN)NC(=O)[C@H](CCCCN)NC(=O)CNC(=O)[C@H](Cc1c[nH]c2ccccc12)NC(=O)[C@H](CCCN=C(N)N)NC(=O)[C@@H](Cc1ccc2ccccc2c1)NC(=O)[C@@H](N)Cc1c[nH]cn1)C(N)=O | 83.8%
CC(C)[C@H](NC(=O)[C@H]1CCCN1C(=O)[C@H](CCCCN)NC(=O)CNC(=O)[C@H](Cc1c[nH]c2ccccc12)NC(=O)[C@H](CCCN=C(N)N)NC(=O)[C@@H](Cc1ccccc1)NC(=O)[C@@H](N)Cc1c[nH]cn1)C(N)=O | 80.5%
CC(C)[C@H](NC(=O)[C@@H](CC(=O)O)NC(=O)[C@H](CCCCN)NC(=O)CNC(=O)[C@H](Cc1c[nH]c2ccccc12)NC(=O)[C@H](CCCN=C(N)N)NC(=O)[C@@H](Cc1ccccc1)NC(=O)[C@@H](N)Cc1c[nH]cn1)C(N)=O | 3.7%
CC(C)[C@H](NC(=O)[C@H](C)NC(=O)[C@H](CCCCN)NC(=O)CNC(=O)[C@H](Cc1c[nH]c2ccccc12)NC(=O)[C@H](CCCN=C(N)N)NC(=O)[C@H](Cc1ccccc1)NC(=O)[C@@H](N)Cc1c[nH]cn1)C(N)=O | 46.1%
CC(C)[C@H](NC(=O)[C@H](CCC(=O)O)NC(=O)[C@H](CCCCN)NC(=O)CNC(=O)[C@H](Cc1c[nH]c2ccccc12)NC(=O)[C@H](CCCN=C(N)N)NC(=O)[C@@H](Cc1ccc2ccccc2c1)NC(=O)[C@@H](N)Cc1c[nH]cn1)C(N)=O | 32.3%
CC(C)[C@H](NC(=O)[C@H](CC(=O)O)NC(=O)[C@H](CCCCN)NC(=O)CNC(=O)[C@H](Cc1c[nH]c2ccccc12)NC(=O)[C@H](CCCN=C(N)N)NC(=O)[C@@H](Cc1ccc2ccccc2c1)NC(=O)[C@@H](N)Cc1c[nH]cn1)C(N)=O | 16.8%
CC(C)[C@H](NC(=O)[C@@H](Cc1ccccc1)NC(=O)[C@H](CCCCN)NC(=O)CNC(=O)[C@H](Cc1c[nH]c2ccccc12)NC(=O)[C@H](CCCN=C(N)N)NC(=O)[C@@H](Cc1ccccc1)NC(=O)[C@@H](N)Cc1c[nH]cn1)C(N)=O | 89.6%
CC(C)[C@H](NC(=O)[C@@H](C)NC(=O)[C@H](CCCCN)NC(=O)CNC(=O)[C@H](Cc1c[nH]c2ccccc12)NC(=O)[C@H](CCCN=C(N)N)NC(=O)[C@H](Cc1ccccc1)NC(=O)[C@@H](N)Cc1c[nH]cn1)C(N)=O | 12.8%
CC(C)[C@H](NC(=O)[C@@H](Cc1ccccc1)NC(=O)[C@H](CCCCN)NC(=O)CNC(=O)[C@H](Cc1c[nH]c2ccccc12)NC(=O)[C@H](CCCN=C(N)N)NC(=O)[C@H](Cc1ccccc1)NC(=O)[C@@H](N)Cc1c[nH]cn1)C(N)=O | 90.8%
CC(C)[C@H](NC(=O)CNC(=O)[C@H](CCCCN)NC(=O)CNC(=O)[C@H](Cc1c[nH]c2ccccc12)NC(=O)[C@H](CCCN=C(N)N)NC(=O)[C@@H](Cc1ccc2ccccc2c1)NC(=O)[C@@H](N)Cc1c[nH]cn1)C(N)=O | 36.2%
CC(C)[C@H](NC(=O)[C@@H](CC(=O)O)NC(=O)[C@H](CCCCN)NC(=O)CNC(=O)[C@H](Cc1c[nH]c2ccccc12)NC(=O)[C@H](CCCN=C(N)N)NC(=O)[C@H](Cc1ccccc1)NC(=O)[C@@H](N)Cc1c[nH]cn1)C(N)=O | 5.9%
CC(C)[C@H](NC(=O)[C@H](Cc1ccccc1)NC(=O)[C@H](CCCCN)NC(=O)CNC(=O)[C@H](Cc1c[nH]c2ccccc12)NC(=O)[C@H](CCCN=C(N)N)NC(=O)[C@@H](Cc1ccccc1)NC(=O)[C@@H](N)Cc1c[nH]cn1)C(N)=O | 77.7%
CC(C)[C@H](NC(=O)[C@@H]1CCCN1C(=O)[C@H](CCCCN)NC(=O)CNC(=O)[C@H](Cc1c[nH]c2ccccc12)NC(=O)[C@H](CCCN=C(N)N)NC(=O)[C@@H](Cc1ccc2ccccc2c1)NC(=O)[C@@H](N)Cc1c[nH]cn1)C(N)=O (H-H[d2Nal]RWGKPV-NH2) | 95.3%
H-HFRWGAPV-NH2 | 26.2%
H-HFRWGKEV-NH2 | 11.2%
H-HFRWGKGV-NH2 | 41.8%
H-HFRWGKKV-NH2 | 41%
H-HFRWGKPA-NH2 | 68.4%
H-HFRWGKPL-NH2 | 87.4%
H-HFRWGKSV-NH2 | 32.3%

From ChEMBL document CHEMBL1145778, “Novel alpha-melanocyte stimulating hormone peptide analogues with high candidacidal activity” (2003)
